Published values collected from several papers.
Compare with care: the assays were run in different laboratories.
Target: Acetylcholinesterase (ache, Electrophorus electricus, UniProt O42275)
Effect on: enzyme activity
Action: inhibitor
Method: Ellman

O=C(NCCN1CCN(Cc2ccccc2)CC1)c1cc2cccc(O)c2o1
IC50: 20 µM

C#CCNC(=O)c1cc2ccc(N(CC)CC)cc2oc1=O
IC50 (pH 7.6): > 50 µM

C#CCN(C)c1nc(NCCCCC2CCN(Cc3ccccc3)CC2)c(C#N)c(-c2ccccc2)c1C#N
IC50: 0.023 µM

Cc1c(C(=O)[C@H]2[C@H](c3c[nH]c4ccccc34)[C@H]3CSCN3[C@]23C(=O)Nc2ccccc23)cnn1-c1ccccc1
IC50: 57.1 µM

CC=C1[C@H]2C=C(C)C[C@]1(N(C)C)c1ccc(=O)[nH]c1C2
IC50: 0.61 µM

COc1cc2c(cc1OC)CN(S(=O)(=O)CCc1cn(-c3cnc4ccccc4c3)nn1)CC2
IC50: 0.028 µM

CC=C1[C@H]2C=C(C)C[C@]1(N)c1cc(OC)c(=O)[nH]c1C2
IC50: 0.16 µM

Cc1c(C(=O)[C@H]2[C@H](c3c[nH]c4ccc(Br)cc34)CN(C)[C@]23C(=O)Nc2cc(Cl)ccc23)cnn1-c1ccccc1
IC50: 27.8 µM

CC=C1[C@H]2C=C(C)C[C@]1(N)c1cc(O)c(=O)[nH]c1C2
IC50: 0.53 µM

O=C(NCCN1CCN(Cc2ccccc2)CC1)c1cc2ccccc2o1
IC50: 18.5 µM

C#CCN(C)c1nc(NCCCCC2CCN(Cc3ccccc3)CC2)c(C#N)cc1C#N
IC50: 0.00074 µM

CCOc1ccc(C=NNC(=S)NCC(=O)c2ccc(-c3ccccc3)cc2)cc1
IC50: 460 µM

O=C(NNS(=O)(=O)c1ccc(Br)cc1)C(=O)NNS(=O)(=O)c1ccc(Br)cc1
IC50 (with preincubation): 3.28 µM

CCOc1ccc(C=NNC(=S)NCC(=O)c2ccccc2O)cc1
IC50: 420 µM

CC=C1[C@H]2C=C(C)C[C@]1(N)c1cc(OCCC)c(=O)[nH]c1C2
IC50: 10.2 µM

Cc1c(C(=O)[C@H]2[C@H](c3c[nH]c4ccc(Br)cc34)[C@H]3CCCN3[C@]23C(=O)Nc2ccccc23)cnn1-c1ccccc1
IC50: > 100 µM

CC1(C)O[C@H]2CC(=O)OC[C@]23[C@H]2CC[C@@]4(C)[C@H](c5ccoc5)OC(=O)[C@H]5O[C@]54[C@]2(C)C(=O)C[C@@H]13
IC50: 1060 µM

Cc1c(C(=O)[C@H]2[C@H](c3cn(C)c4ccccc34)[C@H]3CSCN3[C@]23C(=O)Nc2ccccc23)cnn1-c1ccccc1
IC50: > 100 µM

CC=C1[C@H]2C=C(C)C[C@]1(N)c1cc(F)c(=O)[nH]c1C2
IC50: 1.23 µM

Cc1c(C(=O)[C@H]2[C@H](c3c[nH]c4ccccc34)[C@H]3CSCN3[C@]23C(=O)Nc2cc(Cl)ccc23)cnn1-c1ccccc1
IC50: > 100 µM

CC=C1[C@H]2C=C(C)C[C@]1(N)c1cc(C#N)c(=O)[nH]c1C2
IC50: 33.9 µM
